Experimental data collected from several papers.
Each line is one published result; the experiments were not run side by side.
Target: Serine/threonine-protein kinase VRK2 (VRK2, Homo sapiens, UniProt Q86Y07)

SMILES	read-out	method	tested at	remaining binding [%]
c1cncc(-c2cccc(Nc3nccc(NC4CCCCC4)n3)c2)c1	binding	competition with immobilised ligand	10 µM	82
O=C(c1ccc(Nc2ncc(Cl)c(-c3cc4ccccc4s3)n2)cc1)N1CCC(N2CCCC2)CC1	binding	competition with immobilised ligand	1 µM	70
O=C(NCCCC1CCCCC1)c1ccc(CNC(=O)c2cnn(-c3ccccc3)c2C(F)(F)F)cc1	cell-free assay	competition with immobilised ligand	0.1 µM	100
O=C(Nc1c[nH]nc1C(=O)NC1CCNCC1)c1cc(F)cc(F)c1	binding	competition with immobilised ligand	1 µM	100
N[C@H]1CCN(c2nccc(-c3cnn4ncccc34)n2)C1	binding	–	1 µM	83
CCN1CCN(Cc2ccc(C(=O)Nc3ccc(C)c(Oc4ccc5c(c4)CC(=O)N5)c3)cc2C(F)(F)F)CC1	binding	competition with immobilised ligand	1 µM	100
O=C(N1CCS(=O)(=O)CC1)N1C[C@H](c2ccc(OC(F)(F)F)cc2)C[C@H](c2nc(C3CC3)no2)C1	cell-free assay	competition with immobilised ligand	1 µM	90
CN(C)c1nccc(-c2cnc3ncccn23)n1	binding	–	1 µM	64
O=C(c1ccc(Nc2nccc(-c3cc4ccccc4s3)n2)cc1)N1CCC(N2CCCC2)CC1	binding	competition with immobilised ligand	1 µM	35
CNC(=O)[C@@H]1CC[C@@H](n2c(-c3ccc4cnccc4c3)nc3ccc(C(=O)NCc4cccc(C(N)=O)c4)cc32)C1	binding	competition with immobilised ligand	1 µM	100
Cc1noc([C@H]2C[C@@H](c3ccc(C(F)(F)F)cc3)CN(C(=O)N3CCS(=O)(=O)C3)C2)n1	cell-free assay	competition with immobilised ligand	1 µM	91
C[C@@H]1CCN(c2nccc(-c3cnn4ncccc34)n2)C1	binding	–	1 µM	82
FC(F)(F)Oc1cccc(-c2cnc3ccc(-c4ccncc4)nn23)c1	binding	competition with immobilised ligand	5 µM	75
CNC(=O)Nc1ccc2c(c1)[C@@]1(CC2)OC(=O)N(CC(=O)N(Cc2ccc(F)cc2)[C@@H](C)C(F)(F)F)C1=O	cell-free assay	competition with immobilised ligand	1 µM	97
CCCNc1nc(C#Cc2ccc(Cl)s2)nc2c1ncn2[C@H]1[C@H](O)[C@H](O)[C@]2(C(=O)NC)C[C@H]12	binding	competition with immobilised ligand	10 µM	31
c1cnn2ncc(-c3ccnc(N4CCC45COC5)n3)c2c1	binding	–	1 µM	74
C=CC(=O)N1CCC(C(=O)NCC(=O)N2CCN(c3nc(-c4cnc(N)nc4C(F)F)nc(N4CCOCC4)n3)CC2)CC1	binding	competition with immobilised ligand	1 µM	93
CN([C@@H]1CCc2c(CC(=O)O)c3cc(S(C)(=O)=O)ccc3n2C1)S(=O)(=O)c1ccc(F)cc1	cell-free assay	competition with immobilised ligand	1 µM	94
CC1CCCN1c1nccc(-c2cnn3ncccc23)n1 (centres unmarked)	binding	–	1 µM	100
CCCCN(CCCC)C(=O)CN1C[C@@H](c2cc(OC)c3c(c2)OCO3)[C@H](C(=O)O)[C@H]1CC(C)(C)CCC	cell-free assay	competition with immobilised ligand	1 µM	95.4
CN(C)c1ncc(F)c(-c2cnn3ncccc23)n1	binding	–	1 µM	100
C[C@H](c1ccnc(Nc2nc3ccc(-c4cc(N(C)C)ncn4)cc3[nH]2)c1)N1CCN(C(=O)CC(F)(F)F)CC1	cell-free assay	competition with immobilised ligand	0.1 µM	94
O=C(NCCCN1CCOCC1)c1ccc(Nc2nccc(-c3cc4ccccc4s3)n2)cc1	binding	competition with immobilised ligand	1 µM	100
